Compound activity as filed in PubChem BioAssay.
Compounds with a hit are over-represented: about 2.6% of the library has one in this group of screens.
Rce1 inhib: blocks yeast Ras-converting enzyme | Q03530 | 290,000 tested, 0.27% active | yeast membranes, quenched prenylated peptide cleavage fluorescence | calls only | AID 2563;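 active means fall in fluorescence gain of 50% or more versus controls, with final raw signal at or below 3038400; inconclusive means same 50% fall but final raw signal above 3038400; inactive means fall in fluorescence gain under 50%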;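 further: plate controls were neutral control wells for no effect and wells lacking membranes for full effect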
Target sequence (Q03530 whole entry, looked up): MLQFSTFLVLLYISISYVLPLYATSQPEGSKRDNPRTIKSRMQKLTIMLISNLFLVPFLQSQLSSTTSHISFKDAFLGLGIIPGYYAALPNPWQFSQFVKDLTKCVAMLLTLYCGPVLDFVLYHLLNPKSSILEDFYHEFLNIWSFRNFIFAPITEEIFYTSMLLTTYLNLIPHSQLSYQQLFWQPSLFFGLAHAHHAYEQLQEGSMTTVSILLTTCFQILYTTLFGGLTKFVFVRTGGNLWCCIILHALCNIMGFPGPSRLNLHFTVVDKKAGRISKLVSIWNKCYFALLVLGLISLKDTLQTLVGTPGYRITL
SKN-1 block: C. elegans SKN-1 inhibition; C. elegans VP596 Pgst-4::GFP/RFP ratio, acrylamide-induced, 24 h; inhibition, % at 21.8 µM; AID 624304; 360,000 tested, 0.49% active;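 active means interference check ratio from 0.5 to 1.5 plus GFP to RFP signal ratio inhibition reaching or exceeding a fixed threshold, cut at about 30% in these data, passing the limit was not always enough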
Rin1-Abl PPI inh: human Rin1-Abl interaction inhibition; P00519+Q13671; TR-FRET Rin1/Abl binding, biochemical; inhibition, % at 7.35 µM; 360,000 tested, 0.4% active; AID 588664; in the data active means inhibition above about 5%, passing the limit was not always enough
GRK2 inh: blocks RNA aptamer binding to human GRK2; AID 488847; bead flow cytometry, FAM-aptamer displacement from GRK2; P25098; 330,000 tested, 0.59% active; inhibition of aptamer binding, % at 10 µM;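 active means inhibition of aptamer binding above 40%, roughly 3 SD of noise, on plates passing a quality check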;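 further: median bead fluorescence of bound FAM aptamer so fluorescent compounds give negative values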
T cell modulator: T cell immune modulators affecting CD8 T cell-vesicle binding. 2C CD8+ T cell-vesicle binding, flow cytometry; active compounds read low. response (vesicle binding), % at 7 µM. 330,000 tested, 0.068% active. AID 2052;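 active means response, share of CD8 T cells binding vesicles, and their 90th percentile fluorescence all below set limits, cut at about 80% in these data, passing the limit was not always enough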;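 further: values below 100% mean blocked vesicle binding to the CD8+ T cells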
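Assay system – 2C mouse CD8+ T cells · Also added – QL9-loaded Drosophila micro-vesicles · Timing – Cell–vesicle co-incubation 1.5 h at 37 °C, staining 20 min on ice · Signal – flow cytometry of vesicle-bound cells · Measure – percent CD8+ FL2 mean versus row control · Controls – Peptide-free naked vesicles (low) and QL9 vesicles with 0.7% DMSO vehicle (high)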
Myeloid diff 2: promotes myeloid progenitor differentiation | ER-HoxA9 myeloid progenitors, lysozyme-GFP differentiation, flow cytometry | calls only at 10 µM | 360,000 tested, 1% active | AID 624256;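 active means normalized GFP-positive differentiation at or above the plate's own cutoff, the solvent-only control mean plus 3 SD; inconclusive means no clear call, values can overlap the other calls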;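 further: cells exposed to compound for four days before flow analysis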
Myeloid diff: myeloid differentiation induction; 2,300 tested, 2% active; shares compounds with Myeloid diff 2; ER-HoxA9 myeloid progenitors, GFP/Mac1 double-positive flow; calls only;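 active means share of green or green-and-red cells above 9 and 9% in run 1 or 4 and 3% in run 2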
GFP autofluor: compound fluorescence in myeloid differentiation counter-screen | fluorescence response, % (test concentration not listed) | shares compounds with Myeloid diff 2 | ER-HoxA9 myeloid progenitors, no estrogen, GFP autofluorescence flow cytometry; vehicle wells 0%, positive control 100% | 2,300 tested, 7.4% active;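 active means over 5% cells positive for green fluorescent reporter, or over 2% positive for both it and APC stain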;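 further: range taken on the double positive population between DMSO and positive control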
An asterisk follows results filed as active; i = inactive; ? = inconclusive; / = no result shown; + = active, no number.

SMILES | Rce1 inhib | SKN-1 block | Rin1-Abl PPI inh | GRK2 inh | T cell modulator | Myeloid diff 2 | Myeloid diff | GFP autofluor
N#CCc1nc2n(n1)Cc1ccccc1-2 | i | -5 | 4 | 3 | 472 | i | i | 0
CCC(/C=C1\Oc2ccc(OC)cc2N1C)=C\c1sc2ccccc2[n+]1CCCS(=O)(=O)[O-] | / | 79 | 1 | / | / | i | i | 85*
O=C(CNS(=O)(=O)c1ccccc1)Nc1ccc2c(c1)OCO2 | i | 8 | 2 | 11 | 422 | i | / | /
COc1ccc(S(=O)(=O)N2CCOCC2)cc1NC(=O)/C=C/c1ccc(F)cc1 | / | -2 | 1 | / | / | i | / | /
COc1cc(OC)cc(-c2sc3ccc(OC)cc3c2-c2ccc(OCCN3CCCCC3)cc2)c1 | / | 3 | -4 | 0 | / | i | / | /
COc1ccc(C(=O)NCCS(=O)(=O)N2CCOCC2)cc1 | i | -3 | 1 | 1 | 404 | i | / | /
Cc1cccc(NC(=O)NCC2CC2)c1 | i | 12 | 1 | 0 | 151 | i | / | /
CCOc1ccc(CCN2C(=O)C(=O)N([C@@H](Cc3ccccc3)CN3CCC[C@H]3CN3C(=O)C(=O)NC[C@@H]3CC(C)C)C[C@@H]2Cc2ccc(O)cc2)cc1 | / | 16 | / | / | / | i | i | 0
COc1ccc(C(=O)CC(=O)C(=O)Nc2ccc(Cl)cc2)cc1 | i | 24 | -1 | 0 | 347 | i | / | /
CC(C)COC(=O)c1ccc2c(c1O)C(=O)c1ccccc1C2=O | i | -6 | 4 | 5 | 178 | i | i | 6.1*
CC(C)C[C@H]1CN([C@@H](CC(C)C)CN2CCCC2CN2C(=S)NC[C@@H]2Cc2ccccc2)C(=S)N1CCc1ccccc1 (some centres undefined) | / | 2 | / | / | / | i | / | /
O=C(N/N=C/CCc1ccccc1)c1ccc(CN2c3cccc4cccc(c34)S2(=O)=O)cc1 | i | -8 | -1 | 0 | 413 | i | i | 0
COC(=O)C(C)(C)c1cccnc1C#N | / | -16 | 1 | / | / | i | i | 0
O=C1c2ccccc2NC(c2ccc(F)cc2)N1Cc1ccco1 (centres undefined) | i | -6 | 1 | 0 | 217 | i | i | 0
O=C(Cn1c(=O)[nH]c2ccsc2c1=O)NC1CCCCC1 | i | 31 | -5 | 2 | 416 | + | i | 0
CC1(C)O[C@@H]2[C@H](O1)[C@@H](COS(=O)(=O)O)O[C@H]2n1cc(Br)c(=O)[nH]c1=O | / | 5 | 2 | 0 | 382 | + | i | 0
Nc1cccc2cc(-c3ccccc3)oc12 | / | 2 | 3 | 1 | 568 | i | / | /
Cc1cccc(S(=O)(=O)Nc2cccc(-c3cn4ccsc4n3)c2)c1 | i | 3 | 0 | 2 | 442 | i | / | /
CC1CCN(Cc2ccc(-c3nnn(CC(=O)Nc4ccccc4Cl)n3)cc2)CC1 | i | -16 | 2 | 0 | 252 | + | i | 0
COc1ccc(-c2cn[nH]c2C)cc1 | i | 19 | 2 | 2 | 286 | i | / | /
COc1ccc(NC(=S)/N=C(\N)Nc2nc(C)c3ccc(C)cc3n2)cc1 | i | -7 | 1 | 1 | 496 | i | / | /
CCOc1ccc(/C=N/NC(=O)c2ccccc2Cl)cc1CN1CC2CC(C1)c1cccc(=O)n1C2 (centres undefined) | / | 8 | 0 | 0 | 981 | i | i | 0
COc1ccc(CCn2c(=S)[nH]c3cc(C(=O)NCc4ccco4)ccc3c2=O)cc1OC | i | 8 | 1 | 0 | 325 | i | i | 0
COc1ccc(/C=N/NC(=O)c2ccc(CSc3nc(C)cc(C)n3)cc2)cc1O | i | -1 | -4 | 0 | 393 | i | / | /
C=CC[N+]1(CC#Cc2ccccc2)CCCC1 | i | -1 | 1 | 0 | 119 | + | i | 0
